In ChEMBL document CHEMBL2069278, “Novel substituted benzothiophene and thienothiophene carboxanilides and quinolones: synthesis, photochemical synthesis, DNA-binding properties, antitumor evaluation and 3D-derived QSAR analysis” (J Med Chem, 2012):
Calls of active or inactive are those of the source. The rule behind the calls is not given here.

Assays:
Nucleic Acid [1] = experiment: Binding affinity to calf thymus DNA assessed as change in melting temperature at drug/base pair ratio of 0.025 by UV-visible spectrophotometric analysis; format: nucleic-acid assay; conditions: Bos taurus
In short: (§1)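 Melting: 20 μM CT-DNA or poly(dAdT)2 alone or with compound (drug/base pair ratio 0.01−0.5) in BPE buffer (6 mM Na2HPO4, 2 mM NaH2PO4, 1 mM EDTA, pH 7.1); A260 read each minute from 20 to 100 °C at 1 °C/min; Tm from midpoint of hyperchromic transition (first-derivative plots); ΔTm = Tm[drug+DNA] − Tm[DNA alone].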

MOLT-4 = experiment: Cytotoxicity against human MOLT4 cells after 72 hrs by MTT assay; format: functional, cell-based; conditions: MOLT-4, 72 h
In short: (§2)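 Cells seeded on day 0 at 1 × 10^4 to 3 × 10^4 cells/mL (adherent lines in DMEM, MOLT-4 in suspension in RPMI, 10% FBS, 37 °C, 5% CO2); 10-fold dilutions 10−8–10−4 M for 72 h; MTT, OD 570 nm; percentage growth versus time-zero and control; IC50 by linear regression; quadruplicate, at least two experiments.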

HCT-116 [2] = experiment: Cytotoxicity against human HCT116 cells after 72 hrs by MTT assay; format: functional, cell-based; conditions: HCT-116, 72 h; in short: as §2
SW-620 = experiment: Cytotoxicity against human SW620 cells after 72 hrs by MTT assay; format: functional, cell-based; conditions: SW-620, 72 h; in short: as §2
MCF7 = experiment: Cytotoxicity against human MCF7 cells after 72 hrs by MTT assay; format: functional, cell-based; conditions: MCF7, 72 h; in short: as §2
NCI-H460 = experiment: Cytotoxicity against human H460 cells after 72 hrs by MTT assay; format: functional, cell-based; conditions: NCI-H460, 72 h; in short: as §2
Nucleic Acid [3] = experiment: Binding affinity to calf thymus DNA assessed as change in melting temperature at drug/base pair ratio of 0.01 by UV-visible spectrophotometric analysis; format: nucleic-acid assay; conditions: Bos taurus; in short: as §1
Nucleic Acid [4] = experiment: Binding affinity to calf thymus DNA assessed as DNA intercalation at 50 uM by circular dichroism spectra analysis; format: nucleic-acid assay; conditions: Bos taurus
In short: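 CD: 50 μM compound with 200 μM CT-DNA in BPE buffer, alone or plus 10 or 100 mM NaCl; spectra 480–230 nm, 10 mm quartz cell, 20 °C; compound without DNA as control for intrinsic CD.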

[5] = biological target: T1, DNA topoisomerase 1 (Homo sapiens) (UniProt P11387); experiment: Inhibition of human topoisomerase 1-mediated supercoiled pUC19 plasmid DNA relaxation at 10 uM incubated for 45 mins followed by enzyme addition measured after 30 mins by agarose gel electrophoresis
T1 sequence (whole entry): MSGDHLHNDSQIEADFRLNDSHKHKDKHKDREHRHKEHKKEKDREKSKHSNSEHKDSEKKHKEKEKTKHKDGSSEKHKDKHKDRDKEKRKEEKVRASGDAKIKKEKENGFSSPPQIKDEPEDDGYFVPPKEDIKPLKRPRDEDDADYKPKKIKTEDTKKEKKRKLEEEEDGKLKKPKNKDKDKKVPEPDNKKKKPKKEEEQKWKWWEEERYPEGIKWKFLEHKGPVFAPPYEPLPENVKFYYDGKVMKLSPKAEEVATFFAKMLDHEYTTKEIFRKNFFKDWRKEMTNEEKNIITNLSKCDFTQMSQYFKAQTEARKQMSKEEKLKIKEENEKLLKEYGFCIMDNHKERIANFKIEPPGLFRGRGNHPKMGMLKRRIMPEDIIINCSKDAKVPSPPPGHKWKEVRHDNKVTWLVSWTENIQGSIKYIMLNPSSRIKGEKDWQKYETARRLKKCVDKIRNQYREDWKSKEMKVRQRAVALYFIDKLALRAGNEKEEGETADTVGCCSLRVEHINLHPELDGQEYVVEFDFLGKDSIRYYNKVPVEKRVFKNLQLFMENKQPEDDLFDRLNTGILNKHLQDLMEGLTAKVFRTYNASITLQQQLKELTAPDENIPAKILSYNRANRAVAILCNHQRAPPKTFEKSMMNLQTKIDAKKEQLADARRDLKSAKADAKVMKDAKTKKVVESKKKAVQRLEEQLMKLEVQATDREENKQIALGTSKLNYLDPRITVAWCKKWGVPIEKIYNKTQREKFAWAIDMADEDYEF
In short: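 Graded compound concentrations preincubated with supercoiled pUC19, then 4 units human topoisomerase I, 37 °C for 45 min in relaxation buffer; stopped with 0.25% SDS and 250 μg/mL proteinase K, 30 min at 50 °C; 1% agarose gel without ethidium bromide, 2 h at 120 V in TBE, then stained with ethidium bromide.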

Nucleic Acid [6] = experiment: Binding affinity to radiolabeled Pvu2 DNA after 15 mins by Dnase1 footprinting assay; format: nucleic-acid assay
In short: (§3)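 265 bp EcoRI/PvuII pBluescript fragment, 3′-end labeled with α-[32P]dATP by Klenow. Compounds at increasing concentrations pre-equilibrated with DNA 15 min at 37 °C, then DNase I (final 0.002 unit/mL) in 20 mM NaCl, 2 mM MgCl2, 2 mM MnCl2, pH 7.3, 4 min digestion; products resolved on denaturing 8% polyacrylamide/8 M urea gel, G-track for base positions.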

Nucleic Acid [7] = experiment: Binding affinity to Poly (dAdT)2 DNA assessed as change in melting temperature at drug/base pair ratio of 0.01 by UV-visible spectrophotometric analysis; format: nucleic-acid assay; in short: as §1
Nucleic Acid [8] = experiment: Binding affinity to Poly (dAdT)2 DNA assessed as DNA intercalation at 20 uM by circular dichroism spectra analysis; format: nucleic-acid assay
In short: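 CD: compound titrated against poly(dAdT)2, or poly(dAdT)2 titrated with compound from 1 to 200 μM, in BPE buffer (pH 7.1); spectra from 480 to 230 nm in 10 mm quartz cell at 20 °C; peak position and intensity followed.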

[9] = biological target: T1, DNA topoisomerase 1 (Homo sapiens); experiment: Inhibition of human topoisomerase 1-mediated DNA cleavage at 10 uM incubated for 45 mins followed by enzyme addition measured after 30 mins by agarose gel electrophoresis
In short: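 Topo I cleavage run like the relaxation assay (pUC19, 4 units human topoisomerase I, 37 °C, 45 min; SDS/proteinase K stop), but samples run on 1% agarose gel containing ethidium bromide; camptothecin 20 μM as poisoning control.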

[10] = biological target: DNA topoisomerase 2-alpha (Homo sapiens) (UniProt P11388); experiment: Inhibition of human topoisomerase 2-mediated DNA cleavage at 50 uM incubated for 45 mins followed by enzyme addition measured after 30 mins by agarose gel electrophoresis
In short: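 Compounds (50 μM) incubated with 350 ng supercoiled pUC19 before topoisomerase II addition; gel quantified for percentage poisoning normalized to etoposide at the same concentration.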

HCT-116 [11] = experiment: Induction of cell cycle arrest in human HCT116 cells assessed as accumulation at G1 phase at 1 to 5 uM by propidium iodide based flow cytometry; format: functional; conditions: TDE = time-dependent effect
In short: (§4)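 HCT116 cells (2 × 10^5 per well) treated after 24 h with 1 or 5 μM for 24 and 48 h; floating and attached cells pooled, fixed in 70% ethanol, stained with 50 μg/mL propidium iodide plus RNase A; 20 000 events by flow cytometry; phase percentages from DNA histograms; duplicate, repeated at least twice.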

HCT-116 [12] = experiment: Induction of cell cycle arrest in human HCT116 cells assessed as accumulation at G2/M phase at 1 to 5 uM by propidium iodide based flow cytometry; format: functional; conditions: TDE = time-dependent effect; in short: as §4
HCT-116 [13] = experiment: Induction of cell cycle arrest in human HCT116 cells assessed as accumulation at G1 phase after 24 to 48 hrs by propidium iodide based flow cytometry; format: functional; in short: as §4
HCT-116 [14] = experiment: Induction of cell cycle arrest in human HCT116 cells assessed as accumulation at G2/M phase after 24 to 48 hrs by propidium iodide based flow cytometry; format: functional; in short: as §4
Nucleic Acid [15] = experiment: Binding affinity to calf thymus DNA assessed as change in melting temperature at drug/base pair ratio of 0.1 by UV-visible spectrophotometric analysis; format: nucleic-acid assay; conditions: Bos taurus; in short: as §1
Nucleic Acid [16] = experiment: Binding affinity to AT rich site of Pvu2 DNA by densitometric analysis; format: nucleic-acid assay; in short: as §3
Nucleic Acid [17] = experiment: Binding affinity to calf thymus DNA assessed as change in melting temperature at drug/base pair ratio of 0.25 by UV-visible spectrophotometric analysis; format: nucleic-acid assay; conditions: Bos taurus; in short: as §1
Nucleic Acid [18] = experiment: Binding affinity to calf thymus DNA assessed as change in melting temperature at drug/base pair ratio of 0.5 by UV-visible spectrophotometric analysis; format: nucleic-acid assay; conditions: Bos taurus; in short: as §1
Nucleic Acid [19] = experiment: Binding affinity to Poly (dAdT)2 DNA assessed as change in melting temperature at drug/base pair ratio of 0.025 by UV-visible spectrophotometric analysis; format: nucleic-acid assay; in short: as §1
Nucleic Acid [20] = experiment: Binding affinity to Poly (dAdT)2 DNA assessed as change in melting temperature at drug/base pair ratio of 0.05 by UV-visible spectrophotometric analysis; format: nucleic-acid assay; in short: as §1
Nucleic Acid [21] = experiment: Binding affinity to Poly (dAdT)2 DNA assessed as change in melting temperature at drug/base pair ratio of 0.1 by UV-visible spectrophotometric analysis; format: nucleic-acid assay; in short: as §1
Nucleic Acid [22] = experiment: Binding affinity to Poly (dAdT)2 DNA assessed as change in melting temperature at drug/base pair ratio of 0.25 by UV-visible spectrophotometric analysis; format: nucleic-acid assay; in short: as §1

DNA topoisomerase 2-alpha (Homo sapiens), sequence (P11388 whole entry): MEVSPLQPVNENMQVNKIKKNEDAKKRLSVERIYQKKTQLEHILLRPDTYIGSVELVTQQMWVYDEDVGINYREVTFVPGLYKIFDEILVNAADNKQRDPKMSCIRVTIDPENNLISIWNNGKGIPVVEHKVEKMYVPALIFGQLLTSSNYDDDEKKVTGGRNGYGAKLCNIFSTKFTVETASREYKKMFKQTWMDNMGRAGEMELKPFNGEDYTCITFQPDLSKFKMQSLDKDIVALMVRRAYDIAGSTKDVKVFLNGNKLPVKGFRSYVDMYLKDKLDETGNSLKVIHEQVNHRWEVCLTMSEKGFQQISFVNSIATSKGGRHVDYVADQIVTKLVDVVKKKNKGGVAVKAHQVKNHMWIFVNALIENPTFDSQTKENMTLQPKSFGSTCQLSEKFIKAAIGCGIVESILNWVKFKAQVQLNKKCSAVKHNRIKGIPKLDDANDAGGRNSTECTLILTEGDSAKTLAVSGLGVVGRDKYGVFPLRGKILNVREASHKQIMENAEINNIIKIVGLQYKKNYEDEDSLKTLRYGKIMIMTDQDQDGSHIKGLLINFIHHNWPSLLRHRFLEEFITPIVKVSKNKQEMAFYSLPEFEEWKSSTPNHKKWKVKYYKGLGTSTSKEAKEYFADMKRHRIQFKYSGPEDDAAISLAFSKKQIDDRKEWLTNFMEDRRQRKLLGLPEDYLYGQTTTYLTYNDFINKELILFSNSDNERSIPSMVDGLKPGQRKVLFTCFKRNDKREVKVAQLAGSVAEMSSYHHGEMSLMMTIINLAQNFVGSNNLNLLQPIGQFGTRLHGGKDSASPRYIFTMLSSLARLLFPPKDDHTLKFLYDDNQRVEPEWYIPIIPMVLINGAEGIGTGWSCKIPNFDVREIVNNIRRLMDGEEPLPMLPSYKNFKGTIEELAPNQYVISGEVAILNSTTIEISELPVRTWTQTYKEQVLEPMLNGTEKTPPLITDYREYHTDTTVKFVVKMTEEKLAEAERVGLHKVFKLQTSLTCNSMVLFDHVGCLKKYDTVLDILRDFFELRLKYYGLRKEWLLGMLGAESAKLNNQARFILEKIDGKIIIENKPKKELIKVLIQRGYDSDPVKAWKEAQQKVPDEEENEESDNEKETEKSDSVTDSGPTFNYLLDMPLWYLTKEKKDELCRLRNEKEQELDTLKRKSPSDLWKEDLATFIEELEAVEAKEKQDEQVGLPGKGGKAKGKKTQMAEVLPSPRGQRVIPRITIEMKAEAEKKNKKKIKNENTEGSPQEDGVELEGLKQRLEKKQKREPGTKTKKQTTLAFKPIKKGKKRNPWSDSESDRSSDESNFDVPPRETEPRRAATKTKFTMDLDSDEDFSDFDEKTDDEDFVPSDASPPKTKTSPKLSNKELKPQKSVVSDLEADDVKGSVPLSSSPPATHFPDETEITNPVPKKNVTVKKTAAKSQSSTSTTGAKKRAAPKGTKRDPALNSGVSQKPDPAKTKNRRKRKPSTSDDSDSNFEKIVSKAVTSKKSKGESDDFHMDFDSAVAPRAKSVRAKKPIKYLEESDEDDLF

O=C(Nc1ccc(C2=NCCN2)cc1)c1sc2cc(C3=NCCN3)ccc2c1Cl
ΔTm (Nucleic Acid [1]): 2 °C | IC50 (MOLT-4): 1900 nM | IC50 (HCT-116 [2]): 1700 nM | IC50 (SW-620): 1400 nM | IC50 (MCF7): 1500 nM | IC50 (NCI-H460): 2600 nM | ΔTm (Nucleic Acid [3]): 1 °C | Activity (Nucleic Acid [4]): Active | inhibition [5]: Active | Activity (Nucleic Acid [6]): Active | ΔTm (Nucleic Acid [7]): 1 °C | Activity (Nucleic Acid [8]): Active | inhibition [9]: Active | inhibition [10]: Active | Activity (HCT-116 [11]): tde | Activity (HCT-116 [12]): tde | Activity (HCT-116 [13]): Dose-dependent effect | Activity (HCT-116 [14]): Dose-dependent effect | ΔTm (Nucleic Acid [15]): 7.9 °C | Activity (Nucleic Acid [16]): Active | ΔTm (Nucleic Acid [17]): 23.9 °C | ΔTm (Nucleic Acid [18]): 28.4 °C | ΔTm (Nucleic Acid [19]): 2 °C | ΔTm (Nucleic Acid [20]): 5.9 °C | ΔTm (Nucleic Acid [21]): 18.6 °C | ΔTm (Nucleic Acid [22]): 27.4 °C
